In brackets after ≈: the same amount, converted by molar mass.
Tests used:
Format in all cases: functional
[1] = Evaluation for antiviral activity against herpes simplex virus-1(TK-) (B2006) in primary rabbit kidney cell cultures(PRK) (Concentration required to reduce virus-induced cytopathogenicity by 50%); details: Oryctolagus cuniculus
Vero [2] = experiment: Evaluation for antiviral activity against forest virus in Vero cell cultures (Concentration required to reduce virus-induced cytopathogenicity by 50%); details: Chlorocebus sabaeus
Procedure, shortened: (§1)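 Vero cultures were infected with parainfluenza-3, reovirus-1, Sindbis, Coxsackie B4 or Semliki forest virus. Values are concentrations giving 50% reduction of virus-induced cytopathogenicity, or a microscopically detectable alteration of normal cell morphology for cytotoxicity. Each is the average of two separate experiments.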

HeLa [3] = experiment: Evaluation for antiviral activity against polio virus-1 in HeLa cell cultures (Concentration required to reduce virus-induced cytopathogenicity by 50%); details: Homo sapiens
Procedure, shortened: (§2)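 HeLa cultures were infected with respiratory syncytial, vesicular stomatitis, Coxsackie B4 or polio-1 virus. The antiviral end-point is 50% reduction of virus-induced cytopathogenicity. Cytotoxicity is the minimum concentration producing microscopically detectable alteration of normal cell morphology.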

HeLa [4] = experiment: Compound was evaluated for antiviral activity against respiratory syncitial virus (long) in HeLa cell cultures (Concentration required to reduce virus-induced cytopathogenicity by 50%); details: Homo sapiens; procedure, shortened: as §2
MT4 = experiment: Inhibitory effect on the proliferation of human T-lymphocyte (MT-4); details: read-out: ID50 (the source's name)
Procedure, shortened: (§3)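 Proliferation assay in murine leukemia L1210, human T-lymphoblast Molt-4F and human T-lymphocyte MT-4 cells. ID50 is the dose inhibiting tumor cell proliferation by 50%, expressed in μg/mL.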

[5] = Evaluation for antiviral activity against herpes simplex virus-2(G) in primary rabbit kidney cell cultures(PRK) (Concentration required to reduce virus-induced cytopathogenicity by 50%); details: Oryctolagus cuniculus
[6] = Evaluation for antiviral activity against vesicular stomatitis virus in primary rabbit kidney cell cultures(PRK) (Concentration required to reduce virus-induced cytopathogenicity by 50%); details: Oryctolagus cuniculus
HeLa [7] = experiment: Evaluation for antiviral activity against vesicular stomatitis virus in HeLa cell cultures (Concentration required to reduce virus-induced cytopathogenicity by 50%); details: Homo sapiens; procedure, shortened: as §2
[8] = Evaluated for antiviral activity against herpes simplex virus-1(KOS) in primary rabbit kidney cell cultures(PRK) (Concentration required to reduce virus-induced cytopathogenicity by 50%); details: Oryctolagus cuniculus
Vero [9] = experiment: Evaluation for antiviral activity against Sindbis virus in Vero cell cultures (Concentration required to reduce virus-induced cytopathogenicity by 50%); details: Chlorocebus sabaeus; procedure, shortened: as §1
[10] = Evaluation for antiviral activity against herpes simplex virus-2(Lyons) in primary rabbit kidney cell cultures(PRK) (Concentration required to reduce virus-induced cytopathogenicity by 50%); details: Oryctolagus cuniculus
[11] = Evaluation for antiviral activity against herpes simplex virus-2(196) in primary rabbit kidney cell cultures(PRK) (Concentration required to reduce virus-induced cytopathogenicity by 50%); details: Oryctolagus cuniculus
Vero [12] = experiment: Evaluation for antiviral activity against Coxsackie virus B4 in Vero cell cultures (Concentration required to reduce virus-induced cytopathogenicity by 50%); details: Chlorocebus sabaeus; procedure, shortened: as §1
[13] = Evaluation for antiviral activity against vaccinia virus in primary rabbit kidney cell cultures(PRK) (Concentration required to reduce virus-induced cytopathogenicity by 50%); details: Oryctolagus cuniculus
HeLa [14] = experiment: Evaluation in HeLa cell cultures for cytotoxicity that is to cause microscopically detectable alteration of normal cell morphology; details: Homo sapiens; procedure, shortened: as §2
HeLa [15] = experiment: Evaluation for antiviral activity against Coxsackie virus B4 in HeLa cell cultures (Concentration required to reduce virus-induced cytopathogenicity by 50%); details: Homo sapiens; procedure, shortened: as §2
[16] = Evaluation for antiviral activity against herpes simplex virus-1(F) in primary rabbit kidney cell cultures(PRK) (Concentration required to reduce virus-induced cytopathogenicity by 50%); details: Oryctolagus cuniculus
[17] = Evaluation in PRK cell cultures for cytotoxicity that is to cause microscopically detectable alteration of normal cell morphology; details: Oryctolagus cuniculus
Vero [18] = experiment: Evaluation for antiviral activity against reo virus-1 in Vero cell cultures (Concentration required to reduce virus-induced cytopathogenicity by 50%); details: Chlorocebus sabaeus; procedure, shortened: as §1
MOLT-4F = experiment: Inhibitory effect on the proliferation of human T-lymphoblast cells (Molt-4F); details: read-out: ID50 (the source's name); procedure, shortened: as §3
L1210 = experiment: Inhibitory effect on the proliferation of murine leukemia cells (L1210); details: Mus musculus, read-out: ID50 (the source's name); procedure, shortened: as §3
Vero [19] = experiment: Evaluation for antiviral activity against parainfluenza-3 virus in Vero cell cultures (Concentration required to reduce virus-induced cytopathogenicity by 50%); details: Chlorocebus sabaeus; procedure, shortened: as §1
Vero [20] = experiment: Evaluation in Vero cell cultures for cytotoxicity that is to cause microscopically detectable alteration of normal cell morphology; details: Chlorocebus sabaeus; procedure, shortened: as §1
[21] = Evaluation for antiviral activity against herpes simplex virus-1 (McIntyre) in primary rabbit kidney cell cultures(PRK) (Concentration required to reduce virus-induced cytopathogenicity by 50%); details: Oryctolagus cuniculus
MDCK = experiment: Compound was evaluated in MDCK cell cultures for cytotoxicity that is to cause microscopically detectable alteration of normal cell morphology; details: Canis lupus familiaris
Procedure, shortened: (§4)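 Influenza A and B virus replication in MDCK cultures. Antiviral value is the concentration giving 50% reduction of virus-induced cytopathogenicity. Cytotoxicity is the concentration causing a microscopically detectable change in normal cell morphology.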

Influenza B virus = experiment: Concentration required to reduce influenza virus B (singapore) induced cytopathogenicity by 50%; procedure, shortened: as §4
Influenza A virus = experiment: Concentration required to reduce influenza virus A (ishikawa) induced cytopathogenicity by 50%; procedure, shortened: as §4

Row | SMILES | MIC [1] [µg/mL] | MIC (Vero [2]) [µg/mL] | MIC (HeLa [3]) [µg/mL] | MIC [5] [µg/mL] | MIC [6] [µg/mL] | MIC (HeLa [7]) [µg/mL] | MIC [8] [µg/mL] | MIC (Vero [9]) [µg/mL] | MIC [10] [µg/mL] | MIC [11] [µg/mL] | MIC (Vero [12]) [µg/mL] | MIC [13] [µg/mL] | MCC (HeLa [14]) [µg/mL] | MIC (HeLa [15]) [µg/mL] | MIC [16] [µg/mL] | MCC [17] [µg/mL] | MIC (Vero [18]) [µg/mL] | IC50 (MOLT-4F) [µg/mL] | IC50 (L1210) [µg/mL] | MCC (Vero [20]) [µg/mL] | also measured
1 | COc1ccc2[nH]c3c(c2c1)CCN1OCSC[C@@H](N)[C@H]31 | > 4 | > 1 | > 1 | > 4 | > 4 | > 1 | > 4 | > 1 | > 4 | > 4 | > 1 | > 4 | 4 | > 1 | > 4 | > 10 | > 1 | 0.94 (≈ 3.08 µM) | 6.54 (≈ 21.4 µM) | > 2.5 | MIC (HeLa [4]): > 1.6 µg/mL; IC50 (MT4): 1.99 µg/mL (≈ 6.52 µM); MIC (Vero [19]): > 1 µg/mL; MIC [21]: > 4 µg/mL
2 | Cn1c2c(c3ccccc31)CCN1OCSC[C@@H](N)[C@H]21 | – | > 10 | > 10 | – | > 10 | > 10 | > 10 | > 10 | > 10 | – | > 10 | > 10 | > 10 | > 10 | – | 40 | > 10 | – | – | > 40 | MIC (Vero [19]): > 10 µg/mL
3 | N[C@@H]1CSCON2CCc3c([nH]c4ccccc34)[C@@H]12 | > 10 | > 10 | > 10 | > 10 | > 10 | > 10 | > 10 | > 10 | > 10 | > 10 | > 10 | > 10 | > 10 | > 10 | > 10 | 40 | > 10 | 5.14 (≈ 18.7 µM) | 17.4 (≈ 63.2 µM) | 40 | MIC (HeLa [4]): > 8 µg/mL; IC50 (MT4): 4.5 µg/mL (≈ 16.3 µM); MCC (MDCK): 15 µg/mL; MIC (Vero [19]): > 10 µg/mL; MIC [21]: > 10 µg/mL; MIC (Influenza B virus): > 8 µg/mL; MIC (Influenza A virus): > 8 µg/mL
4 | Cn1c2c(c3ccccc31)CCN1OCSC[C@@H](N)[C@@H]21 | 7 (≈ 24.2 µM) | 2 (≈ 6.91 µM) | 2 (≈ 6.91 µM) | 0.7 (≈ 2.42 µM) | 7 (≈ 24.2 µM) | 7 (≈ 24.2 µM) | 3 (≈ 10.4 µM) | 2 (≈ 6.91 µM) | 0.7 (≈ 2.42 µM) | 1 (≈ 3.46 µM) | 0.7 (≈ 2.42 µM) | 1.5 (≈ 5.18 µM) | > 10 | 7 (≈ 24.2 µM) | 2 (≈ 6.91 µM) | > 40 | 1 (≈ 3.46 µM) | 0.37 (≈ 1.28 µM) | 0.56 (≈ 1.94 µM) | > 20 | IC50 (MT4): 0.69 µg/mL (≈ 2.38 µM); MIC (Vero [19]): 0.7 µg/mL (≈ 2.42 µM); MIC [21]: 0.7 µg/mL (≈ 2.42 µM)
5 | COc1ccc2[nH]c3c(c2c1)CCN1OCSC[C@@H](N)[C@@H]31 | 0.04 (≈ 0.131 µM) | 0.07 (≈ 0.229 µM) | 0.02 (≈ 0.0655 µM) | 0.02 (≈ 0.0655 µM) | 0.02 (≈ 0.0655 µM) | 0.02 (≈ 0.0655 µM) | 0.045 (≈ 0.147 µM) | 0.02 (≈ 0.0655 µM) | 0.04 (≈ 0.131 µM) | 0.02 (≈ 0.0655 µM) | 0.07 (≈ 0.229 µM) | 0.02 (≈ 0.0655 µM) | 0.4 | 0.02 (≈ 0.0655 µM) | 0.07 (≈ 0.229 µM) | > 1 | 0.07 (≈ 0.229 µM) | 0.0062 (≈ 0.0203 µM) | 0.005 (≈ 0.0164 µM) | > 1 | MIC (HeLa [4]): 0.15 µg/mL (≈ 0.491 µM); IC50 (MT4): 0.005 µg/mL (≈ 0.0164 µM); MCC (MDCK): 0.8 µg/mL; MIC [21]: 0.02 µg/mL (≈ 0.0655 µM); MIC (Influenza B virus): > 0.32 µg/mL; MIC (Influenza A virus): > 0.32 µg/mL
6 | N[C@H]1CSCON2CCc3c([nH]c4ccccc34)[C@@H]12 | 7 (≈ 25.4 µM) | 10 (≈ 36.3 µM) | > 10 | 2 (≈ 7.26 µM) | 2 (≈ 7.26 µM) | 7 (≈ 25.4 µM) | 2 (≈ 7.26 µM) | 20 (≈ 72.6 µM) | 2 (≈ 7.26 µM) | 2 (≈ 7.26 µM) | 7 (≈ 25.4 µM) | 2 (≈ 7.26 µM) | 40 | > 10 | 2 (≈ 7.26 µM) | > 10 | 20 (≈ 72.6 µM) | 1.54 (≈ 5.59 µM) | 1.24 (≈ 4.5 µM) | 40 | MIC (HeLa [4]): 3 µg/mL (≈ 10.9 µM); MCC (MDCK): 40 µg/mL; MIC (Vero [19]): 7 µg/mL (≈ 25.4 µM); MIC [21]: 2 µg/mL (≈ 7.26 µM); MIC (Influenza B virus): 3 µg/mL (≈ 10.9 µM); MIC (Influenza A virus): 3 µg/mL (≈ 10.9 µM)

— ChEMBL document CHEMBL1125540, “Antiviral and antitumor structure-activity relationship studies on tetracyclic eudistomines” (1992)
